Tests used:
Caco-2 [1] = experiment: Permeability action in Caco-2 cells; type: functional, Homo sapiens
Mus musculus [2] = experiment: Compound was tested for anti TNF-alpha activity using LPS mouse model at 10 mg/kg p.o.; type: functional; settings: route oral
[3] = target: Disintegrin and metalloproteinase domain-containing protein 17 (Sus scrofa, UniProt O77636); experiment: Inhibition of porcine Tumor necrosis factor- alpha converting enzyme (TACE, ADAM17)
[4] = target: Disintegrin and metalloproteinase domain-containing protein 17 (Homo sapiens, UniProt P78536); experiment: Effect on TNF-Alpha release in LPS-stimulated human whole blood assay; type: functional, tissue-based
Interstitial collagenase = target: T1, Interstitial collagenase (Homo sapiens, UniProt P03956); experiment: Inhibition of Matrix metalloprotease-1 (MMP-1)
T1 sequence (P03956 whole entry): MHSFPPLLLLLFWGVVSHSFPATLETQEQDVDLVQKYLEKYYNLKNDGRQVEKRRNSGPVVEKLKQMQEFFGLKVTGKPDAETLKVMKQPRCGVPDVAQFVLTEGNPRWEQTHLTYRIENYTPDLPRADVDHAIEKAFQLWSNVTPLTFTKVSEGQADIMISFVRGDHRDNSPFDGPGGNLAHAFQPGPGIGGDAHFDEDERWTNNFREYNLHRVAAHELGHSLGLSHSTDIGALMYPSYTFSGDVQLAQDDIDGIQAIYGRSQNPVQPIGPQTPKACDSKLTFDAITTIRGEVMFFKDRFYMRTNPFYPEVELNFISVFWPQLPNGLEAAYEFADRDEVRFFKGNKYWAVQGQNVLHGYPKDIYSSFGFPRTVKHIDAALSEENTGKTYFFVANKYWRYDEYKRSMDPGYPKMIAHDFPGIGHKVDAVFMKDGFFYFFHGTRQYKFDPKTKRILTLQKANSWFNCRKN
Summary of the method: (§1)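 Inhibition is reported as Ki (nM) against each isolated MMP. Each value comes from a single determination, with no replicates.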

[5] = target: 72 kDa type IV collagenase (Homo sapiens, UniProt P08253); experiment: inhibition of Matrix metalloprotease-2 (MMP-2); summary of the method: as §1
[6] = target: Matrix metalloproteinase-9 (Homo sapiens, UniProt P14780); experiment: Inhibition of Matrix metalloprotease-9 (MMP-9); summary of the method: as §1
Collagenase 3 = Collagenase 3 (Homo sapiens, UniProt P45452); experiment: Inhibition of Matrix metalloprotease-13 (MMP-13); summary of the method: as §1
Caco-2 [7] = experiment: Permeability action in Caco-2 cell; type: functional, Homo sapiens
Mus musculus [8] = experiment: Compound was tested for anti TNF-alpha activity using LPS mouse model at 5 mg/kg p.o.; type: functional; settings: route oral

Sequence of Disintegrin and metalloproteinase domain-containing protein 17 (Sus scrofa, UniProt O77636) (O77636 whole entry, the tested form may be a part): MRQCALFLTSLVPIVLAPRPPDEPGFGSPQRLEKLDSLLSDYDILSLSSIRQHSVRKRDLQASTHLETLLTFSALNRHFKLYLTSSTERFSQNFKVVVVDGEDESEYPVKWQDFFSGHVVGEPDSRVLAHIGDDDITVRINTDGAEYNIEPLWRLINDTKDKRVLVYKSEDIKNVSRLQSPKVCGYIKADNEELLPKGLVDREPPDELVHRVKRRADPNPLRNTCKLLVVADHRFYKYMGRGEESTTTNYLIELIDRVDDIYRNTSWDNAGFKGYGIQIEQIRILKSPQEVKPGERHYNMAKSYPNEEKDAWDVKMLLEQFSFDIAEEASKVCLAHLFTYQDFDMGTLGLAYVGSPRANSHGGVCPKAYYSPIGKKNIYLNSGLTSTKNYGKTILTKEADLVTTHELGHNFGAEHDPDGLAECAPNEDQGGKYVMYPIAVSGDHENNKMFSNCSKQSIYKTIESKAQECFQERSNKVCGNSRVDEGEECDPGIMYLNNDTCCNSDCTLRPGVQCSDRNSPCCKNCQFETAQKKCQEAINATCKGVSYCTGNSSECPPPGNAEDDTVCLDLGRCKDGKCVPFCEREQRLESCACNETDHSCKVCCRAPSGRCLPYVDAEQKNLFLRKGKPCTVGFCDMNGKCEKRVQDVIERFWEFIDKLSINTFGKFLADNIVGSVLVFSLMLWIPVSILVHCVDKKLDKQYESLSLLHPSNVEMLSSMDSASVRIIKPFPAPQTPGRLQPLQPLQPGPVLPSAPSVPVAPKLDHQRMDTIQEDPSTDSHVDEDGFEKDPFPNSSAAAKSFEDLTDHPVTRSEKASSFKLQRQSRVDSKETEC
Sequence of 72 kDa type IV collagenase (P08253 whole entry): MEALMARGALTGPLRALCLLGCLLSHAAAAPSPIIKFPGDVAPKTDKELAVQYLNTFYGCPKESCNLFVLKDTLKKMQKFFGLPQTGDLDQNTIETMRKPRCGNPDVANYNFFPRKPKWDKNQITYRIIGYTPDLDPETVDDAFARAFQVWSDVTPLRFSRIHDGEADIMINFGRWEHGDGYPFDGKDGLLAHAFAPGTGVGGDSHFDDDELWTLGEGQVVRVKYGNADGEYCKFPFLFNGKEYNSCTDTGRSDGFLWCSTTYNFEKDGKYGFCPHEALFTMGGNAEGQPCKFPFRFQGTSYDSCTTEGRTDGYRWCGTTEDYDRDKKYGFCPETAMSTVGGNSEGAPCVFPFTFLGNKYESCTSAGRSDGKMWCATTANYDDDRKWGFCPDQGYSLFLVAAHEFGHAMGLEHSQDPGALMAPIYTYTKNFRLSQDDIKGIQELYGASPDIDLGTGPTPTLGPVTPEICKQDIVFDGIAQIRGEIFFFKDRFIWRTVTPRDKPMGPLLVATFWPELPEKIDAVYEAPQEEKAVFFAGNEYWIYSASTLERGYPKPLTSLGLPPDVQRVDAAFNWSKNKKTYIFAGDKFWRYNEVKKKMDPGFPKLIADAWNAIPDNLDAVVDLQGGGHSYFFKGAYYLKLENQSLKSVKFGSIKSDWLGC
Sequence of Disintegrin and metalloproteinase domain-containing protein 17 (Homo sapiens, UniProt P78536) (P78536 whole entry, the tested form may be a part): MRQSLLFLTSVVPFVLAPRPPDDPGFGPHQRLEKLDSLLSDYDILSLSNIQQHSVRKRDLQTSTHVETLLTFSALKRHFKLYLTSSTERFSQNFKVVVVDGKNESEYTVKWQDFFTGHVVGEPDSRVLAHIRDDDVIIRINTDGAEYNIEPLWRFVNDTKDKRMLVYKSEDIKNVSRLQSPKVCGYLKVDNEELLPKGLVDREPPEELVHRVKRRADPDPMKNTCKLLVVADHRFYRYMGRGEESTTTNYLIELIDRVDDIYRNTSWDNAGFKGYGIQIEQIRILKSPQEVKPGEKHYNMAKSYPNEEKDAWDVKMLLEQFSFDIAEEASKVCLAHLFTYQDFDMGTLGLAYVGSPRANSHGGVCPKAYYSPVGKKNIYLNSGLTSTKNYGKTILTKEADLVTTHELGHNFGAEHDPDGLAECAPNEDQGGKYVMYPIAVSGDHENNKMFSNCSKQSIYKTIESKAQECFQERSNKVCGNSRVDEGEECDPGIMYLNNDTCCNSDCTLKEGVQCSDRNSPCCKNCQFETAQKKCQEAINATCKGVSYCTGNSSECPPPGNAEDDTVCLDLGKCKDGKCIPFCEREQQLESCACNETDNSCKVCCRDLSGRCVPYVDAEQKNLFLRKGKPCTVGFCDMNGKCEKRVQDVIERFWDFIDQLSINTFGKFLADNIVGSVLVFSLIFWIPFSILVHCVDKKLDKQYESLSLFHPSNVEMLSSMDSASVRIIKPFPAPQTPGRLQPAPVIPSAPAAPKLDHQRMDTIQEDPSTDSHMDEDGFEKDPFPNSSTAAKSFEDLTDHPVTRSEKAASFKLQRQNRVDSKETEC
Sequence of Matrix metalloproteinase-9 (P14780 whole entry): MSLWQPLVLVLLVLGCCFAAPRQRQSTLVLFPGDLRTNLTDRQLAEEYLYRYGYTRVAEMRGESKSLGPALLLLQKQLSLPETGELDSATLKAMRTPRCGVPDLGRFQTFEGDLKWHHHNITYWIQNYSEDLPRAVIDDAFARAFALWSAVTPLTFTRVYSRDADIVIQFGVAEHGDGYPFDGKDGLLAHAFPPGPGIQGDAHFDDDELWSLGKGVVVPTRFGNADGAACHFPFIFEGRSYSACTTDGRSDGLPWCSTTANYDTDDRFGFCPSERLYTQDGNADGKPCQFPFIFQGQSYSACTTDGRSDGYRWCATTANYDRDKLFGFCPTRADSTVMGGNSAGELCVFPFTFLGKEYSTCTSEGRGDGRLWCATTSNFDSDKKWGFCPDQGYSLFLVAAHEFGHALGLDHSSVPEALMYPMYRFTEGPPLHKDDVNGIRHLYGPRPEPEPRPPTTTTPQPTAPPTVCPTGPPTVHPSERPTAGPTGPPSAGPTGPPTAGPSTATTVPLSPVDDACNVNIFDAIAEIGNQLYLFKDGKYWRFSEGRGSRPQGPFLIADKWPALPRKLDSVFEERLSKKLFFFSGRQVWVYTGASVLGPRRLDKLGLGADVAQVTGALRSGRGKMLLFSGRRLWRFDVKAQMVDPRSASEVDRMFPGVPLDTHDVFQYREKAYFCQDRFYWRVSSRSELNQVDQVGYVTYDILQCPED

Row | IC50 [4] | Ki (Interstitial collagenase) | Ki [5] | Ki [6] | Ki (Collagenase 3) | Structure (SMILES) | Caco-2 Papp (Caco-2 [1]) | ED50 (Mus musculus [2]) | inhibition in vivo at 10 mg/kg (Mus musculus [2]) | IC50 [3] | Caco-2 Papp (Caco-2 [7]) | inhibition in vivo at 5 mg/kg (Mus musculus [8])
1 | 20 nM | > 4900 nM | > 3300 nM | > 2100 nM |  | CONC(=O)[C@H]1CCCN(C)[C@@H]1C(=O)Nc1ccc(OCc2cc(C)nc3ccccc23)cc1 | 2.1 ×10⁻⁶ cm/s | 3 mg/kg | > 50% | 6.2 nM |  | 
2 | 160 nM | > 4900 nM | > 3300 nM | > 2100 nM | 503 nM | C=CCN1CCC(C(=O)NO)C(CS(=O)(=O)c2ccc(OCc3cc(C)nc4ccccc34)cc2)C1 (stereo unspecified) | 0.97 ×10⁻⁶ cm/s |  | 25% | 1.8 nM |  | 
3 | 1070 nM | > 4900 nM | > 3300 nM | > 2100 nM | > 5000 nM | CCC(C)N1CCC(C(=O)NO)C(CS(=O)(=O)c2ccc(OCc3cc(C)nc4ccccc34)cc2)C1 (stereo unspecified) | 1.8 ×10⁻⁶ cm/s |  | 33% | < 1 nM |  | 
4 | 180 nM | > 4900 nM | > 3300 nM | > 2100 nM | 377 nM | C#CN1CCC(C(=O)NO)C(CS(=O)(=O)c2ccc(OCc3cc(C)nc4ccccc34)cc2)C1 (stereo unspecified) | 1.3 ×10⁻⁶ cm/s |  | 24% | 1 nM |  | 
5 | 180 nM | > 4900 nM | > 3300 nM | > 2100 nM | 1710 nM | Cc1cc(COc2ccc(S(=O)(=O)CC3C(C(=O)NO)CCN3C)cc2)c2ccccc2n1 (stereo unspecified) | 1 ×10⁻⁶ cm/s | 2.5 mg/kg | 50% | < 1 nM |  | 
6 | 230 nM | > 4900 nM | > 3300 nM | > 2100 nM | > 5000 nM | Cc1cc(COc2ccc(S(=O)(=O)CC3CN(C(C)C)CCC3C(=O)NO)cc2)c2ccccc2n1 (stereo unspecified) | 0.1 ×10⁻⁶ cm/s |  | 38% | 1.5 nM |  | 
7 | 900 nM | > 4900 nM | > 3300 nM | > 2100 nM | > 5000 nM | CCCCN1CCC(C(=O)NO)C(CS(=O)(=O)c2ccc(OCc3cc(C)nc4ccccc34)cc2)C1 (stereo unspecified) | 1.6 ×10⁻⁶ cm/s |  | 35% | < 1 nM |  | 
8 | 123 nM | > 4900 nM | > 3300 nM | > 2100 nM | > 5000 nM | Cc1cc(COc2ccc(S(=O)(=O)CC3(CC(=O)NO)CCCNC3)cc2)c2ccccc2n1 (stereo unspecified) | 0.1 ×10⁻⁶ cm/s |  |  | 2.8 nM |  | 31%
9 | 223 nM | > 4900 nM | 2570 nM | > 2100 nM | 753 nM | Cc1cc(COc2ccc(S(=O)(=O)CC3(CC(=O)NO)CCC3)cc2)c2ccccc2n1 | 4.9 ×10⁻⁶ cm/s |  |  | < 1 nM |  | 86%

Row | Structure (SMILES) | IC50 [4] | Ki (Interstitial collagenase) | Ki [5] | Ki [6] | Ki (Collagenase 3) | Caco-2 Papp (Caco-2 [1]) | ED50 (Mus musculus [2]) | inhibition in vivo at 10 mg/kg (Mus musculus [2]) | IC50 [3] | Caco-2 Papp (Caco-2 [7]) | inhibition in vivo at 5 mg/kg (Mus musculus [8])
10 | Cc1cc(COc2ccc(S(=O)(=O)CC3NCCC3C(=O)NO)cc2)c2ccccc2n1 (stereo unspecified) | 83 nM | > 4900 nM | > 3300 nM | > 2100 nM | 955 nM | 0.1 ×10⁻⁶ cm/s |  | 20% | < 1 nM |  | 
11 | Cc1cc(COc2ccc(S(=O)(=O)CC3CNCCC3C(=O)NO)cc2)c2ccccc2n1 (stereo unspecified) | 250 nM | > 4900 nM | > 3300 nM | > 2100 nM | > 5000 nM |  |  |  | 1 nM | 0.1 ×10⁻⁶ cm/s | 
12 | Cc1cc(COc2ccc(S(=O)(=O)CC3(CC(=O)NO)CCCO3)cc2)c2ccccc2n1 (stereo unspecified) | 913 nM | > 4900 nM | > 3300 nM | > 2100 nM | > 5000 nM | 5 ×10⁻⁶ cm/s |  |  | 1 nM |  | 57%

Reference: ChEMBL document CHEMBL1137180, “Synthesis and structure-activity relationship of a novel sulfone series of TNF-alpha converting enzyme inhibitors” (Bioorg Med Chem Lett, 2004)
